Measurements: ChEMBL document CHEMBL1125687, “5-Lipoxygenase inhibitors: the synthesis and structure-activity relationships of a series of 1-phenyl-3-pyrazolidinones” (J Med Chem, 1991)
pIC50: −log10 of the molar value.

Legend:
[1] = target: T1, Polyunsaturated fatty acid 5-lipoxygenase (Rattus norvegicus, UniProt P12527); assay: In vitro inhibition of rat 5-Lipoxygenase
T1 sequence (P12527 whole entry): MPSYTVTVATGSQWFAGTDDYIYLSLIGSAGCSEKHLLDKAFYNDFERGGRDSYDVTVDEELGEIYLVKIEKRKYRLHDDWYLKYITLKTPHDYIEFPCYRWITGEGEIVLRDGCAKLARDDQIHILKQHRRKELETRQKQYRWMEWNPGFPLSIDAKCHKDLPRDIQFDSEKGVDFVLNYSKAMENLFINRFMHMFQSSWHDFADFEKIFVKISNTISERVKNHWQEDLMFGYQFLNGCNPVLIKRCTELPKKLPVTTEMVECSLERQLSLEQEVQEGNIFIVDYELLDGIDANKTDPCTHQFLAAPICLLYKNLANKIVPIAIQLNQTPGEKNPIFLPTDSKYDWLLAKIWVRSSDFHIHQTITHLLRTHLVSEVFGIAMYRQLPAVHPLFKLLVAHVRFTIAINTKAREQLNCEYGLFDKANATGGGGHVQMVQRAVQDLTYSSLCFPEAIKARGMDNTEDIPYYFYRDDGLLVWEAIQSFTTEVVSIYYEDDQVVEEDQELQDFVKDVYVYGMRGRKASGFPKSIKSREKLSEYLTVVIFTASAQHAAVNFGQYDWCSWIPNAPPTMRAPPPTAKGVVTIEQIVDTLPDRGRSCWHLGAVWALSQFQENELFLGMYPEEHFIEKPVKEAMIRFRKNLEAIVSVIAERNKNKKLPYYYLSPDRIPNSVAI
How it was run: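 Broken-cell assay: homogenized rat basophilic RBL-1 cells preincubated 5 min at 37 °C with compound or vehicle, then given [14C]arachidonic acid. A chloroform extract was run on TLC, and LTB4 and 5-HETE were quantified by radiochromatographic scanning.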

[2] = Partition coefficient (logP); type: physicochemical; conditions: octanol/water
Cavia porcellus = assay: Compound was evaluated for the inhibition of leukotriene-mediated bronchoconstriction in guinea pig (in vivo); type: functional; conditions: Lung
How it was run: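 Guinea pigs were immunized with ovalbumin 1 mg plus alum 3 mg and used two weeks later, anesthetized and mechanically ventilated with tracheal pressure monitored. Pretreatment iv: naproxen 10 mg/kg, pyrilamine 3 mg/kg, propranolol 0.1 mg/kg. Compound or vehicle was given orally 1 h before iv ovalbumin challenge (0.3 mg/kg). Percent inhibition was taken from the maximum tracheal pressure rise within 20 min. ED50 with 95% confidence limits came from linear dose-response portions, n≥8 per dose.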

[3] = target: T2, Polyunsaturated fatty acid 5-lipoxygenase (Rattus norvegicus) (UniProt P12527); assay: Compound was evaluated for the inhibition of 5-Lipoxygenase (5-LO) ex vivo; type: functional
T2 sequence (whole entry): T1 sequence (P12527 whole entry)
How it was run: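 Rats received 0.25% (w/v) carrageenan to induce pleural inflammation. After 3 h, compound or vehicle was given orally, and rats were killed 1 h later. Pleural exudate cells (>95% neutrophils) were stimulated with A23187 for 15 min and stopped with acetonitrile/methanol. After 30 min extraction at room temperature, samples were centrifuged and LTB₄ measured by reverse-phase HPLC. ED₅₀ with 95% confidence limits came from linear dose-response portions, ≥5 animals per dose.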

[4] = target: T2, Polyunsaturated fatty acid 5-lipoxygenase (Rattus norvegicus); conditions: at 1 µM
[5] = target: T2, Polyunsaturated fatty acid 5-lipoxygenase (Rattus norvegicus); assay: Compound was evaluated for the inhibition of 5-Lipoxygenase (5-LO) in vitro at 1 uM

Row | Compound | pIC50 [1] | logP [2] | also measured
1 | COCCC1CN(c2ccc(Cl)cc2)NC1=O (stereo unspecified) | 6.60 | 1.24 | 
2 | O=C1CCN(c2ccccc2)N1 [PHENIDONE] |  | 0.893 | ED50 (Cavia porcellus): 69 mg/kg; ED50 [3]: 16 mg/kg
3 | COCCC1CN(c2ccc(OC)cc2)NC1=O (stereo unspecified) | 5.84 | 0.45 | 
4 | O=C1NN(c2ccccc2)CC1CCO (stereo unspecified) | < 6.00 |  | inhibition [4]: 35%
5 | COCCC1CCN(c2ccccc2)NC1=O (stereo unspecified) | 6.36 | 1.09 | 
6 | COCc1cn(-c2ccccc2)[nH]c1=O | < 6.00 |  | 
7 | CCOCCC1CN(c2ccccc2)NC1=O (stereo unspecified) | 6.82 | 1.06 | 
8 | COCCC1CN(c2ccc(O)cc2)NC1=O (stereo unspecified) | 5.29 | -0.14 | 
9 | CC(=O)NN(C)c1ccccc1 |  |  | inhibition [5]: < 20%
10 | COCCC1CN(c2ccccc2)NC1=O (stereo in doubt; 1f) [listing 1 of 2 here] | 6.32 | 0.53 | ED50 (Cavia porcellus): 62 mg/kg
11 | COCCC1CN(c2ccccc2)NC1=O (single isomer, unassigned; (+)) | 6.46 |  | 
12 | COCCC1CN(c2ccc(OCc3ccccc3)cc2)NC1=O (stereo unspecified) | 6.30 | 2.22 | 
13 | COCCC1CN(c2cccc(C(F)(F)F)c2)NC1=O (stereo unspecified) | 6.66 | 1.41 | 
14 | O=C1NN(c2ccccc2)CC1Cc1cccs1 (stereo unspecified) | 6.85 | 2.48 | 
15 | COCCc1cn(-c2ccccc2)[nH]c1=O | < 6.00 |  | inhibition [4]: 35%
16 | O=C1CCCN(c2ccccc2)N1 | 6.28 | 1.45 | 
17 | CN(C)CCC1CN(c2ccccc2)NC1=O (stereo unspecified) | < 6.00 |  | inhibition [5]: < 20%
18 | COCCC1CN(c2ccccc2)NC1=O (stereo in doubt; 1f) [listing 2 of 2 here] |  |  | ED50 [3]: 43 mg/kg
19 | CC(C)(O)C1CN(c2ccccc2)NC1=O (stereo unspecified) | < 6.00 |  | inhibition [4]: 35%
20 | O=C1NN(c2ccccc2)CC1Sc1ccccn1 (stereo unspecified) | 6.92 | 2.16 | 
21 | COCCC1CN(c2ccc(Cl)c(Cl)c2)NC1=O (stereo unspecified) | 6.72 | 1.96 | 
22 | CCOCC1CN(c2ccccc2)NC1=O (stereo unspecified) | 6.55 | 1.42 | 
23 | NC1=NN(c2cccc(C(F)(F)F)c2)CC1 [BW-755C] |  |  | ED50 (Cavia porcellus): 300 mg/kg; ED50 [3]: > 300 mg/kg
24 | COCC1CN(c2ccccc2)NC1=O (stereo unspecified) | 6.23 | 0.891 | ED50 (Cavia porcellus): 25 mg/kg; ED50 [3]: 29 mg/kg

Second part, led by results:

Row | pIC50 [1] | logP [2] | Compound | also measured
25 | 6.30 | 1.05 | COCCC1C(=O)NN(c2ccccc2)C1C (stereo unspecified) | 
26 | 6.28 | 0.955 | COCCOCC1CN(c2ccccc2)NC1=O (stereo unspecified) | 
27 | 7.22 | 2.5 | CCSC1CN(c2ccccc2)NC1=O (stereo unspecified) | ED50 (Cavia porcellus): 92 mg/kg; ED50 [3]: 95 mg/kg
28 | > 6.00 |  | O=C1NN(c2ccccc2)CC1C(O)(c1ccccc1)c1ccccc1 (stereo unspecified) | 
29 | 6.59 | 1.95 | CCCOCC1CN(c2ccccc2)NC1=O (stereo unspecified) | 
30 | 4.99 |  | COCCC1CN(c2ccccc2)NC1=O (stereo in doubt; 1f (-)) | 
31 | < 6.00 |  | COCCC1C(=O)NN(c2ccccc2)C1(C)C (stereo unspecified) | inhibition [4]: < 20%
32 | 6.74 | 3.63 | O=C1NN(c2ccccc2)CC1SCc1ccccc1 (stereo unspecified) | 
33 | 6.49 | 1.97 | CSC1CN(c2ccccc2)NC1=O (stereo unspecified) | 
34 | 6.17 | 1.41 | COCC1(C)CN(c2ccccc2)NC1=O (stereo unspecified) | 
35 | < 6.00 |  | COCC1CN(c2ccccc2)N(C)C1=O (stereo unspecified) | inhibition [4]: < 20%
36 |  | 1.03 | COCCC1CN(c2ccc(C)cc2)NC1=O (stereo unspecified) | 
